Results reported in ChEMBL document CHEMBL4651341, “The discovery of a novel series of compounds with single-dose efficacy against juvenile and adult Schistosoma species” (PLoS Negl Trop Dis, 2021).
Converted amounts (≈) assume the structure as drawn.

Tests used:
[1] = Mean oral bioavailability in Swiss albino male mice at […] per compound (administered in a mixture of 5 compounds to 3 mice) assessed by LCMS/MS.; also: dose 2.5 mg/kg; format: ADME, organism-based; conditions: male, Swiss albino, mouse, in vivo, read-out: Bioavailability
[2] = Mean AUC inf in Swiss albino male mice at 1 mg/kg per compound (administered iv in a mixture of 5 compounds to 3 mice) assessed by LCMS/MS.; format: ADME, organism-based; conditions: male, Swiss albino, mouse, in vivo
Method in brief: (§1)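 Male Swiss albino mice (~30 g), 3 per experiment, mostly dosed as mixtures of 5 compounds iv via the lateral tail vein. Vehicle: 10% DMSO/90% 50 mM Na2HPO4 with 0.5% Tween-80. Blood sampled at 5, 15, 30 min and 1, 2, 4, 8, 24 h. Plasma stored at −20 °C and quantified by LC-MS after acetonitrile precipitation.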

[3] = Mean observed clearance in Swiss albino male mice at 1 mg/kg per compound (administered iv in a mixture of 5 compounds to 3 mice) assessed by LCMS/MS.; format: ADME, organism-based; conditions: male, Swiss albino, mouse, in vivo, read-out: Clearance (converted); method in brief: as §1
[4] = Mean volume of distribution at steady state in Swiss albino male mice at 1 mg/kg per compound (administered iv in a mixture of 5 compounds to 3 mice) assessed by LCMS/MS.; format: ADME, organism-based; conditions: mouse, in vivo, read-out: Volume
Method in brief: (§2)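 Male Swiss albino mice (~30 g), 3 per experiment, mostly dosed as mixtures of 5 compounds iv via the lateral tail vein. Vehicle: 10% DMSO/90% 50 mM Na2HPO4 with 0.5% Tween-80. Plasma stored at −20 °C and quantified by LC-MS after acetonitrile precipitation.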

[5] = Mean half-life in Swiss albino male mice at 1 mg/kg per compound (administered iv in a mixture of 5 compounds to 3 mice) assessed by LCMS/MS.; format: ADME, organism-based; conditions: mouse, in vivo; method in brief: as §2
[6] = Mean plasma concentration at 24h in Swiss albino male mice at […] per compound (administered orally in a mixture of 5 compounds to 3 mice) assessed by LCMS/MS.; format: ADME, organism-based; conditions: mouse, po
[7] = Mean plasma concentration at 4h in Swiss albino male mice at […] per compound (administered orally in a mixture of 5 compounds to 3 mice) assessed by LCMS/MS.; format: ADME, organism-based; conditions: mouse, po
[8] = Mean time to peak plasma concentration in Swiss albino male mice at […] per compound (administered orally in a mixture of 5 compounds to 3 mice) assessed by LCMS/MS.; format: ADME, organism-based; conditions: mouse, po
[9] = Percentage of parent compound remaining after incubation for 90 minutes with cyropreserved mouse hepatocytes at a concentration of 1uM compound and […], determined by LCMS; format: ADME, tissue-based, Hepatocyte; conditions: cryopreserved mouse hepatocytes, read-out: Stability
Method in brief: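 Compound was incubated at 1 µM final (2 µM working solution mixed 1:1 with hepatocyte suspension) in supplemented KHB pH 7.4. Conditions: 37 °C, 5% CO2, gentle mixing, duplicates. Reaction quenched with ice-cold acetonitrile containing standard; analysed by LC-MS/MS. % remaining = AUC at t / AUC at T0.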

[10] = test system: Schistosoma mansoni; test: Concentration required to kill 50% of 42 day old worms 5 days after drug treatment.; format: functional, organism-based; conditions: Puerto Rican, 120 h
Method in brief: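 Adult S. mansoni were perfused from CD1 mice 6 weeks post-infection and washed. They were cultured 3 pairs per well in 1 mL DMEM with 2 mM glutamine, penicillin/streptomycin and 10% FCS […] at 37 °C, 5% CO2. Viability of individual worms was scored on day 5 (120 h).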

[11] = test system: Schistosoma mansoni; test: Concentration required to kill 50% of 21 day old worms 5 days after drug treatment.; format: functional, organism-based; conditions: Puerto Rican, 120 h
Method in brief: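 Juvenile S. mansoni (Puerto Rican strain) were perfused from CD1 mice 3 weeks post-infection and washed. They were cultured 6–8 per well in 200 µL DMEM with 2 mM glutamine, penicillin/streptomycin and 10% FCS at 37 °C, 5% CO2. Viability of individual worms was scored on day 5 after dosing (120 h).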

[12] = Solubility at 25 degC of compound (diluted from DMSO) in PBS at pH 7.4 determined after 24h (1h sonication, 22h shaking, 1h sonication) by LCMS/MS; format: physicochemical
[13] = Concentration required to kill 50% HepG2 cells as detected by MTT staining; format: toxicity, cell-based; conditions: homo sapiens, read-out: TC50 (the source's name)

Row | bioavailability [1] [%] | AUC(0-inf) [2] [ng·h/mL] | clearance [3] [mL/min/kg] | Vd [4] [L/kg] | half-life [5] [h] | concentration at 24 h [6] [ng/mL] | concentration at 4 h [7] [ng/mL] | Tmax [8] [h] | remaining at 1.5 h, 1 µM [9] [%] | solubility kinetic at 24 h [12] [µM] | SMILES | EC50 [10] [nM] | EC50 [11] [nM] | CC50 [13] [nM]
1 | 91.3 | 2730 | 3.08 | 6.69 | 23.3 | 208 | 322 | 1.67 | 56.2 | – | Fc1ccc(-c2cn3c(-c4ccc5[nH]ncc5c4)c(C(F)(F)F)nc3cn2)cc1C(F)(F)F | 329 | 350 | –
2 | 55.6 | 528 | 15.9 | 9.19 | 8.48 | 7.01 | 76 | 0.25 | 41.7 | 32.8 (≈ 15.2 µg/mL) | CC1(c2nc3cnc(-c4ccc(F)c(C(F)(F)F)c4)cn3c2-c2c(F)cc(O)cc2F)CC1 | 56.3 | 79.6 | 7900
3 | 45 | 360 | 23.3 | 7.39 | 7.09 | 5.17 | 52.6 | 0.25 | 12.5 | 1.26 (≈ 0.57 µg/mL) | CC(C)c1nc2cnc(-c3ccc(F)c(C(F)(F)F)c3)nc2n1-c1c(F)cc(O)cc1F | 71.4 | 128 | 4800
4 | – | – | – | – | – | – | – | – | 76.5 | 2.95 (≈ 1.38 µg/mL) | Fc1c(-c2c(C(F)(F)F)nc3cnc(-c4ccnc(C(F)(F)F)c4)cn23)ccc2[nH]ncc12 | 117 | 138 | 7000
5 | 81.8 | 1440 | 5.83 | 3.16 | 7.99 | 60.5 | 371 | 0.667 | 41.3 | – | CC(C)c1nc2cnc(-c3ccc(F)c(C(F)(F)F)c3)cn2c1-c1ccc2[nH]ncc2c1 | 185 | 174 | –
6 | – | – | – | – | – | – | – | – | 30.2 | 0.951 (≈ 0.412 µg/mL) | CC(C)c1nc2cnc(-c3cccc(C(F)(F)F)c3)cn2c1-c1c(F)cc(O)cc1F | < 45.5 | 93.7 | 7500
7 | – | – | – | – | – | – | – | – | 31.6 | 2.43 (≈ 1.15 µg/mL) | Cc1nc2cnc(-c3ccc(F)c(C(F)(F)C(F)(F)F)c3)cn2c1-c1c(F)cc(O)cc1F | 19.5 | 20.5 | 8800
8 | 57.1 | 320 | 26.2 | 8.08 | – | 7 | 55.8 | 0.25 | 33.5 | 2.33 (≈ 1.06 µg/mL) | Cc1nc2cnc(-c3cccc(C(F)(F)C(F)(F)F)c3)cn2c1-c1c(F)cc(O)cc1F | 33.9 | 35.1 | 9300
9 | 83.3 | 1470 | 5.75 | 3.39 | 8.96 | 71.4 | 381 | 2.33 | 68.1 | 0.865 (≈ 0.446 µg/mL) | CC(C)c1nc2cnc(-c3ccc(F)c(S(F)(F)(F)(F)F)c3)cn2c1-c1ccc2[nH]ncc2c1F | 11.2 | 8.21 | –
10 | 47.7 | 464 | 18 | 8.79 | 10 | 12.3 | 50.3 | 0.25 | 36 | 1.5 (≈ 0.656 µg/mL) | CCc1nc2cnc(-c3ccc(F)c(C(F)(F)F)c3)cn2c1-c1c(F)cc(O)cc1F | 52.8 | 51.4 | 8300
11 | – | – | – | – | – | – | – | – | 54.3 | 3.14 (≈ 1.57 µg/mL) | Oc1cc(F)c(-c2c(C3CC3)nc3cnc(-c4ccc(F)c(C(F)(F)C(F)(F)F)c4)cn23)c(F)c1 | 10.5 | 23.9 | 9400
12 | – | – | – | – | – | – | – | – | 16.7 | – | CC(C)c1cccc(-c2cn3c(-c4ccc5[nH]ncc5c4F)c(C(F)(F)F)nc3cn2)c1 | 5.3 | 5.18 | 12900
13 | – | – | – | – | – | – | – | – | 69 | – | Fc1c(-c2c(C(F)(F)F)nc3cnc(-c4cccc(C(F)(F)F)c4)cn23)ccc2[nH]ncc12 | 25.2 | 41.5 | –
14 | 21.1 | 144 | 58.5 | 4.06 | 1.24 | 0.01 | 9.68 | 0.333 | 50.7 | 1.21 (≈ 0.529 µg/mL) | CCc1nn2cnc(-c3ccc(F)c(C(F)(F)F)c3)cc2c1-c1c(F)cc(O)cc1F | 10.9 | 32.3 | 9800
15 | 81 | 2700 | 3.23 | 5.89 | 22.1 | 165 | 358 | 1 | 94.2 | 0.785 (≈ 0.392 µg/mL) | Fc1ccc(-c2cn3c(-c4ccc5[nH]ncc5c4F)c(C(F)(F)F)nc3cn2)cc1OC(F)(F)F | 16.9 | 20.8 | 12200
16 | – | – | – | – | – | – | – | – | 20.3 | – | CC(C)c1nc2cnc(-c3ccc(F)c(C(F)(F)F)c3)cn2c1-c1ccc(O)cc1Cl | 102 | 127 | –
17 | 52.5 | 328 | 25.5 | 3.28 | 2.75 | 0.971 | 57.2 | 0.5 | 55.8 | 0.0917 (≈ 0.0456 µg/mL) | Fc1ccc(-c2cn3c(-c4ccc5[nH]ncc5c4F)c(C(F)(F)F)nc3cn2)cc1CC(F)(F)F | 11.9 | 10.4 | 5300
18 | 14.3 | 342 | 25.2 | 1.77 | – | 0.01 | 22.4 | 0.333 | 42.2 | 6.55 (≈ 2.96 µg/mL) | CC(C)c1nn2cnc(-c3ccc(F)c(C(F)(F)F)c3)cc2c1-c1c(F)cc(O)cc1F | 21.7 | 26.9 | 8900
19 | – | – | – | – | – | – | – | – | 80.9 | 1.7 (≈ 0.842 µg/mL) | Fc1c(-c2c(C3CC3)nc3cnc(-c4cccc(S(F)(F)(F)(F)F)c4)cn23)ccc2[nH]ncc12 | 20.7 | 35.8 | 20700

Row | SMILES | bioavailability [1] [%] | AUC(0-inf) [2] [ng·h/mL] | clearance [3] [mL/min/kg] | Vd [4] [L/kg] | half-life [5] [h] | concentration at 24 h [6] [ng/mL] | concentration at 4 h [7] [ng/mL] | Tmax [8] [h] | remaining at 1.5 h, 1 µM [9] [%] | solubility kinetic at 24 h [12] [µM] | EC50 [10] [nM] | EC50 [11] [nM] | CC50 [13] [nM]
20 | CC(C)c1nc2cnc(-c3ccc(F)c(C(F)(F)F)c3)cn2c1-c1c(F)cc(OP(=O)(O)O)cc1F | 21.4 | 54.7 | 153 | 3.62 | 0.416 | 0.1 | 4.01 | 0.25 | 0.9 | 179 (≈ 95.1 µg/mL) | 27.2 | 25 | 6500
21 | Cc1nc2cnc(-c3ccc(F)c(C(F)(F)F)c3)cn2c1-c1c(F)cc(OP(=O)(O)O)cc1F | 39.3 | 111 | 75.3 | 7.18 | 2.31 | 0.1 | 15.6 | 0.25 | 40.8 | 136 (≈ 68.4 µg/mL) | – | 103 | 6800
